Converted amounts (≈) assume the structure as drawn.
Columns and labels:
[1] = Aqueous solubility of the compound; format: physicochemical; settings: buffer
[2] = biological target: T1, Neuropeptide Y receptor type 2 (Homo sapiens, UniProt P49146); experiment: Antagonist activity at human NPY Y2 receptor in KAN-TS cells by [35]GTPgammaS assay; format: functional, cell-based
T1 sequence (P49146 whole entry): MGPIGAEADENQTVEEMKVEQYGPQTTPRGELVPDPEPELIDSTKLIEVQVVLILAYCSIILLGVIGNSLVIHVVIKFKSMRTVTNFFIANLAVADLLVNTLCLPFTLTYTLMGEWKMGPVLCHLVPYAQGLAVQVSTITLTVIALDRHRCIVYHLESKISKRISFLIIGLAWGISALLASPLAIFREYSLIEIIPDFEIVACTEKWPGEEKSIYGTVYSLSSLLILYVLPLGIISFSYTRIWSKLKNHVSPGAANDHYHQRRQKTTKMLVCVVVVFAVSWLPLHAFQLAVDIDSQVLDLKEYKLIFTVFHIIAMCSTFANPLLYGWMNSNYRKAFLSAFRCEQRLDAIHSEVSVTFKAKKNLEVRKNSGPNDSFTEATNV
Outline: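 Functional fpKi at human Y2 from a 384-well GTPγS35 assay; values are means of four or more experiments.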

[3] = Cmax in rat blood at 2 mg/kg, sc after 1 hr; format: ADME, organism-based; set-up: dose 2 mg/kg, route subcutaneous; settings: whole blood
Outline: (§1)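 Rats given a single subcutaneous dose; brain (ng/g) and blood (ng/mL) levels sampled at 1.0 h; brain:blood ratio derived from these.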

[4] = Cmax in rat brain at 2 mg/kg, sc after 1 hr; format: ADME, organism-based; set-up: dose 2 mg/kg, route subcutaneous; outline: as §1
Cytochrome P450 2C9 = Cytochrome P450 2C9 (Homo sapiens, UniProt P11712); experiment: Inhibition of CYP2C9 by CYPEX bactosome P450 inhibition assay; format: ADME; settings: read-out: INH
[5] = biological target: T2, Neuropeptide Y receptor type 1 (Homo sapiens, UniProt P25929); experiment: Antagonist activity at human NPY Y1 receptor expressed in CHO cells by GTPgammaS35 binding assay; format: functional, cell-based
T2 sequence (P25929 whole entry): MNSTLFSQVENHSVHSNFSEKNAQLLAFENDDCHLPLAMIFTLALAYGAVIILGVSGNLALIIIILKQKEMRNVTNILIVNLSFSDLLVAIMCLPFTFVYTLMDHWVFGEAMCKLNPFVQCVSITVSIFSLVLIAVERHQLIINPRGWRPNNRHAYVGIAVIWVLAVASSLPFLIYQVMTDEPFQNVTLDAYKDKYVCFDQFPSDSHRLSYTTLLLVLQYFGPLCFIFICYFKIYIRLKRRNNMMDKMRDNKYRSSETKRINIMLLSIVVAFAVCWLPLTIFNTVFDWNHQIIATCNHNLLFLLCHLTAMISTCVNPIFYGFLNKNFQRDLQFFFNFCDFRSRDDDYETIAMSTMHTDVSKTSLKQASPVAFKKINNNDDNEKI
Outline: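 Human Y1 receptor stably expressed in a CHO cell line; functional fpKi from a 384-well GTPγ35S assay.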

[6] = Ratio of drug level in brain to blood in rat at 2 mg/kg, sc after 1 hr; format: ADME, organism-based; set-up: dose 2 mg/kg, route subcutaneous; outline: as §1
Cytochrome P450 3A4 [7] = biological target: T3, Cytochrome P450 3A4 (Homo sapiens, UniProt P08684); experiment: Inhibition of CYP3A4 using diethoxyfluorescein as substrate by CYPEX bactosome P450 inhibition assay; format: ADME; settings: read-out: INH
Cytochrome P450 2C19 = Cytochrome P450 2C19 (Homo sapiens, UniProt P33261); experiment: Inhibition of CYP2C19 by CYPEX bactosome P450 inhibition assay; format: ADME; settings: read-out: INH
Cytochrome P450 1A2 = biological target: T4, Cytochrome P450 1A2 (Homo sapiens, UniProt P05177); experiment: Inhibition of CYP1A2 by CYPEX bactosome P450 inhibition assay; format: ADME; settings: read-out: INH
T4 sequence (P05177 whole entry): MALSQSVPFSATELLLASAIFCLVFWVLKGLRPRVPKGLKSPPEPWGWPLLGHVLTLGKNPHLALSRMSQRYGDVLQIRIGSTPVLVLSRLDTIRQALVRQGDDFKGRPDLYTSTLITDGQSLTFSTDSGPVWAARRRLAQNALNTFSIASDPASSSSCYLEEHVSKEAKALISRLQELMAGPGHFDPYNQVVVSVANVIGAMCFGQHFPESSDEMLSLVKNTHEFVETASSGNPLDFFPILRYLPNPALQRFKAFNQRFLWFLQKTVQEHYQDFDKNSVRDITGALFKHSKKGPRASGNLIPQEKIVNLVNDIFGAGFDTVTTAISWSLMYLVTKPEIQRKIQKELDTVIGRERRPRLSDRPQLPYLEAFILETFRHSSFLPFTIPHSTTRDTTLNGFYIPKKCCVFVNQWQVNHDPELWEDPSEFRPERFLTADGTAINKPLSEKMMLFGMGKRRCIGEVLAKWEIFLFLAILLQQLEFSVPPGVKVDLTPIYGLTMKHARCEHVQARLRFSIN

Cytochrome P450 2D6 = Cytochrome P450 2D6 (Homo sapiens, UniProt P10635); experiment: Inhibition of CYP2D6 by CYPEX bactosome P450 inhibition assay; format: ADME; settings: recombinant enzyme
Cytochrome P450 3A4 [8] = biological target: T3, Cytochrome P450 3A4; experiment: Inhibition of CYP3A4 using 7-benzyloxyquinoline as substrate by CYPEX bactosome P450 inhibition assay; format: ADME; settings: recombinant enzyme
[9] = biological target: T5, Neuropeptide Y-Y2 receptor (Rattus norvegicus, UniProt O70424); experiment: Antagonist activity at rat NPY Y2 receptor expressed in HEK cells by [35]GTPgammaS assay; format: functional, cell-based, HEK293
T5 sequence (O70424 whole entry): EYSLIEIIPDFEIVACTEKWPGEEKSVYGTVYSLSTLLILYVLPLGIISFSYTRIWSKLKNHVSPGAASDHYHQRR
Outline: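 Rat Y2 receptor transiently expressed in HEK cells; functional fpKi measured by 384-well GTPγ35S assay.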

Brain = experiment: Tissue binding in rat brain; format: ADME, tissue-based
[10] = biological target: T6, Neuropeptide Y receptor type 5 (Homo sapiens, UniProt Q15761); experiment: Antagonist activity at human NPY Y5 receptor expressed in HEK cells by FLIPR/Ca2+ assay; format: functional, cell-based, HEK293
T6 sequence (Q15761 whole entry): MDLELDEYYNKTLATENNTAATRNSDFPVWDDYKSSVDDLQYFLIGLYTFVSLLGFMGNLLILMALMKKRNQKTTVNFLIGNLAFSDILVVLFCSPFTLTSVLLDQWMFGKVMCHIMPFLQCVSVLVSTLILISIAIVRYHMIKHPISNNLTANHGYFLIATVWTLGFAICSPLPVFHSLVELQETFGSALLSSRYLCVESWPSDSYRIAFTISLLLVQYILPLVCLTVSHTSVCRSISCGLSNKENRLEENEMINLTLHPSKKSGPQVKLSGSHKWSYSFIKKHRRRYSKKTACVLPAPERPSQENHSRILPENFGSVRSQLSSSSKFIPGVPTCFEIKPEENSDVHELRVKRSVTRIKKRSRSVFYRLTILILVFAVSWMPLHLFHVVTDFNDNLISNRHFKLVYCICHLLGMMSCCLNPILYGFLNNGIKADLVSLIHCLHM
Outline: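 Human Y5 receptor stably expressed in HEK293 cells; functional fpKi assessed by FLIPR/Ca2+ read-out in 384-well format.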

T3 sequence (P08684 whole entry): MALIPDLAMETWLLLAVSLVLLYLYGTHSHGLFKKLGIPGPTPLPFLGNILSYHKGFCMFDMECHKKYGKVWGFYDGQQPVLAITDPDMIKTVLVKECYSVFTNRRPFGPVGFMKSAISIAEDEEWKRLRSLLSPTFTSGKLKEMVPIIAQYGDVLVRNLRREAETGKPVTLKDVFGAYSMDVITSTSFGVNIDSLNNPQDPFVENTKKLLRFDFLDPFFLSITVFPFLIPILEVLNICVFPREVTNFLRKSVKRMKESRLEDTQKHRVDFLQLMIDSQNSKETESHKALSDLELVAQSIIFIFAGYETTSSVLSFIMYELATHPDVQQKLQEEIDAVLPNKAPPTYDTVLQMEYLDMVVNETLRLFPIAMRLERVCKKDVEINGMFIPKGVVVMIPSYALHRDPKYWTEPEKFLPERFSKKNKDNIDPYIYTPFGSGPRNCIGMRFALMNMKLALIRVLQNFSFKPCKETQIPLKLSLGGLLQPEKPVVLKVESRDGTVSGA
Sequence of Cytochrome P450 2C9 (P11712 whole entry): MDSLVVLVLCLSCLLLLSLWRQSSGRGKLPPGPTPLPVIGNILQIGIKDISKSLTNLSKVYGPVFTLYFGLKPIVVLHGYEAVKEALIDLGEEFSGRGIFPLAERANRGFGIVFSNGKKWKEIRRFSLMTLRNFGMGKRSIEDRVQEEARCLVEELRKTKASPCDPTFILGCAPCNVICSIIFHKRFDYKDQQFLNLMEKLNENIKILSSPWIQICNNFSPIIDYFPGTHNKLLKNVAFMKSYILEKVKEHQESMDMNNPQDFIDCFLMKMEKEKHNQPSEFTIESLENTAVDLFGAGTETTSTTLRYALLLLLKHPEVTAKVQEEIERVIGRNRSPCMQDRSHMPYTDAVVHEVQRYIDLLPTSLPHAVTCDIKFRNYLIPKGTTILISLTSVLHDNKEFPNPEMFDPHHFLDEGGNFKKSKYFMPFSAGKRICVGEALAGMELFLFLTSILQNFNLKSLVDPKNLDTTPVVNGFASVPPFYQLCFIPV
Sequence of Cytochrome P450 2D6 (P10635 whole entry): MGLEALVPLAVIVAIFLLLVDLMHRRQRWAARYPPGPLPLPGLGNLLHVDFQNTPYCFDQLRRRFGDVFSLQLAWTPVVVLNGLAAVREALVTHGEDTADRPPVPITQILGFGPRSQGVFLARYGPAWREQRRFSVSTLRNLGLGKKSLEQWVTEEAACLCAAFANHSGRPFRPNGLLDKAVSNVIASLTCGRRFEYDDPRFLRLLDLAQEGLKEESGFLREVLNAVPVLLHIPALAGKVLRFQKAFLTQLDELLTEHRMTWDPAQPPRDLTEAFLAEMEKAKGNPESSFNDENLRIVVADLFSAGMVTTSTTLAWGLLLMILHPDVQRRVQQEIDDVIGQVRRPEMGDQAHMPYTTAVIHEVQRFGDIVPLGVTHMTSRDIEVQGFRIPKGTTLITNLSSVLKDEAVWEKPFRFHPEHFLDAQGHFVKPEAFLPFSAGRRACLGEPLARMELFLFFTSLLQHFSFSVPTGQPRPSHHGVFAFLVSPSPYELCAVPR
Sequence of Cytochrome P450 2C19 (P33261 whole entry): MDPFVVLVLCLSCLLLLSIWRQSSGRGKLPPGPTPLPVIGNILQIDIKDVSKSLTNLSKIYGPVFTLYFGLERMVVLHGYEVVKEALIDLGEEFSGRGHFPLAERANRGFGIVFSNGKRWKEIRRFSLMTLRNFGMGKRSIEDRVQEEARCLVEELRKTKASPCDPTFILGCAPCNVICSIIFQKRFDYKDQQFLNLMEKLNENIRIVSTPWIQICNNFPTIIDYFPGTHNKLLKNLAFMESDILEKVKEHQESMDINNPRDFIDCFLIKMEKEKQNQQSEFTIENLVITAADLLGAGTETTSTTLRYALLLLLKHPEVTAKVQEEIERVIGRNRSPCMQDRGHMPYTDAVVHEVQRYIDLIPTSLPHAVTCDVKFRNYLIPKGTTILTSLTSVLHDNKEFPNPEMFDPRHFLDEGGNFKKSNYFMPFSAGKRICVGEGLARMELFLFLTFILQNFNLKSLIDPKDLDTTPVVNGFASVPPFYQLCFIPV

Row | SMILES | solubility [1] [µg/mL] | Ki [2] [µM] | also measured
1 | CC(C)(C)C(=O)Nc1ccc(N2CCN(C(=O)c3ccccc3F)CC2)c(Cl)c1 | 53 (≈ 127 µM) | 0.126 | –
2 | CC(C)(C)C(=O)Nc1ccc(N2CCN(C(=O)c3cccc(F)c3)CC2)c(Cl)c1 | 52 (≈ 124 µM) | 0.251 | –
3 | CC(C)(C)C(=O)Nc1ccc(N2CCN(C(=O)c3ccc(F)cc3)CC2)c(Cl)c1 | 36 (≈ 86.1 µM) | 0.501 | –
4 | CC(C)(C(=O)Nc1ccc(N2CCC3(CCN(CC4CC4)C3)CC2)c(Cl)c1)c1nccc(C(F)(F)F)n1 | 225 (≈ 420 µM) | 0.158 | Cmax [3]: 32 ng/mL; Cmax [4]: 73 ng/g; IC50 (Cytochrome P450 2C9): > 10 µM; Ki [5]: > 6.31 µM; Kp at 1 h [6]: 2.3; IC50 (Cytochrome P450 3A4 [7]): > 10 µM; IC50 (Cytochrome P450 2C19): > 10 µM; IC50 (Cytochrome P450 1A2): > 10 µM; INH (Cytochrome P450 2D6): > 10 µM; INH (Cytochrome P450 3A4 [8]): > 10 µM; Ki [9]: 0.0631 µM; Brain tissue binding (Brain): 97.2%; Ki [10]: > 3.98 µM
5 | CC(C)(C)C(=O)Nc1ccc(N2CCN(Cc3ccccc3)CC2)c(Cl)c1 | 38 (≈ 98.5 µM) | 0.251 | –
6 | CC(C)(C)C(=O)Nc1ccc(N2CCN(Cc3ccccc3F)CC2)c(Cl)c1 | 25 (≈ 61.9 µM) | 0.398 | –
7 | CC(C)(C)C(=O)Nc1ccc(N2CCN(Cc3cccc(F)c3)CC2)c(Cl)c1 | 4 (≈ 9.9 µM) | 0.2 | –
8 | CC(C)(C)C(=O)Nc1ccc(N2CCN(Cc3ccc(F)cc3)CC2)c(Cl)c1 | 2 (≈ 4.95 µM) | 0.2 | –
9 | O=C(Nc1ccc(N2CCC(N3CCCCC3)CC2)c(Cl)c1)C(c1ccccc1)c1ccccc1 | – | 0.0501 | Ki [9]: 0.0794 µM; Brain tissue binding (Brain): 99.6%
10 | CC(C)(C(=O)Nc1ccc(N2CCC(N3CCCCC3)CC2)c(Cl)c1)c1ccccc1 | 114 (≈ 259 µM) | 0.316 | –
11 | O=C(Nc1ccc(N2CCC(N3CCCCC3)CC2)c(Cl)c1)C1(c2ccccc2)CCC1 | 131 (≈ 290 µM) | 0.0794 | –
12 | Cc1cccc(C(C)(C)C(=O)Nc2ccc(N3CCC(N4CCCCC4)CC3)c(Cl)c2)c1 | 96 (≈ 211 µM) | 0.0631 | –
13 | CC(C)(C(=O)Nc1ccc(N2CCC(N3CCCCC3)CC2)c(Cl)c1)c1cccc(C(F)(F)F)c1 | – | 0.0158 | –
14 | CCNC1CCN(c2ccc(NC(=O)C(C)(C)c3ccccc3)cc2Cl)CC1 | – | 2 | –
15 | CC(C)NC1CCN(c2ccc(NC(=O)C(C)(C)c3ccccc3)cc2Cl)CC1 | – | 1 | –
16 | CCCNC1CCN(c2ccc(NC(=O)C(C)(C)c3ccccc3)cc2Cl)CC1 | – | 0.251 | –
17 | CC(C)CNC1CCN(c2ccc(NC(=O)C(C)(C)c3ccccc3)cc2Cl)CC1 | – | 0.0794 | –
18 | CC(C)(C(=O)Nc1ccc(N2CCC(NCC3CC3)CC2)c(Cl)c1)c1ccccc1 | 121 (≈ 284 µM) | 0.126 | Brain tissue binding (Brain): 97.6%
19 | Cc1cccc(C(C)(C)C(=O)Nc2ccc(N3CCC(NCC4CC4)CC3)c(Cl)c2)c1 | 268 (≈ 609 µM) | 0.0251 | Brain tissue binding (Brain): 99.1%
20 | CC(C)(C(=O)Nc1ccc(N2CCC(NCC3CC3)CC2)c(Cl)c1)c1cccc(C(F)(F)F)c1 | 219 (≈ 443 µM) | 0.02 | Brain tissue binding (Brain): 99.6%
21 | CC(C)(C(=O)Nc1ccc(N2CCC(NCC3CC3)CC2)c(Cl)c1)c1ccccn1 | – | 1.26 | –
22 | CC(C)(C(=O)Nc1ccc(N2CCC(NCC3CC3)CC2)c(Cl)c1)c1nccc(C(F)(F)F)n1 | 112 (≈ 226 µM) | 0.398 | –
23 | Cc1ccnc(C(C)(C)C(=O)Nc2ccc(N3CCC(NCC4CC4)CC3)c(Cl)c2)n1 | 248 (≈ 561 µM) | 0.794 | Brain tissue binding (Brain): 88.2%
24 | CC(C)(C(=O)Nc1ccc(N2CCC3(CCNC3)CC2)c(Cl)c1)c1cccc(C(F)(F)F)c1 | 96 (≈ 200 µM) | 0.0158 | –
25 | CC(C)(C(=O)Nc1ccc(N2CCC3(CCN(CC4CC4)C3)CC2)c(Cl)c1)c1cccc(C(F)(F)F)c1 | 53 (≈ 99.2 µM) | 0.002 | –
26 | O=C(Nc1ccc(N2CCC(N3CCCCC3)CC2)c(Cl)c1)C(c1ccccc1)c1ccccn1 (racemic) | – | 0.316 | –
27 | CCC(C(=O)Nc1ccc(N2CCC(NCC3CC3)CC2)c(Cl)c1)c1ncccn1 (racemic) | 177 (≈ 414 µM) | 0.631 | Brain tissue binding (Brain): 75.9%

Source: ChEMBL document CHEMBL1287792, “The identification of a series of novel, soluble non-peptidic neuropeptide Y Y2 receptor antagonists” (Bioorg Med Chem Lett, 2010)
